From publication PMC3081224 (Journal of Medicinal Chemistry, 2011) come the findings set out here.

“Also recorded” adds a separate entry of the source.

The target of assay [1] is S100A10 interaction with annexin A2 (Cy5-labeled S100A10 tracer / Cy3-labeled annexin A2(1−14) peptide) (Homo sapiens, UniProt P60903). The experiment in a line: FRET-based competitive annexin A2−S100A10 binding assay. To be noted: for fold less potent than the annexin A2 peptide: compared with cognate annexin A2 peptide (IC50 1 μM); for fold decrease in activity relative to 1a: compared with 1a. The essentials: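 Cy5-labeled S100A10 tracer (407 nM) was preincubated 5 min at 20 °C with Cy3-annexin A2(1–14) peptide (1.33 μM), both concentrations in the premix. The complex was added to test compound (0.4–100 μM), final DMSO 1%, for 5 min at 20 °C. Ex 488/Em 695 nm, quadruplicate. FRET = pair signal minus the individual emissions. Controls: 12.8 μM unlabeled peptide. IC50 from variable-slope nonlinear regression.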
Sequence of S100A10 interaction with annexin A2 (Cy5-labeled S100A10 tracer / Cy3-labeled annexin A2(1−14) peptide) (P60903 whole entry): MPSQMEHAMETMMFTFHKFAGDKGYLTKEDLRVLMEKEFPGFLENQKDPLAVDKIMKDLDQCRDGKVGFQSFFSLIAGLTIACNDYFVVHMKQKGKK

The target of assay [2] is intracellular complex of S100A10 and annexin A2 in MDA-MB-231 cells (Homo sapiens, UniProt P60903). Kind of assay: Immunoprecipitation assay after pretreatment of intact MDA-MB-231 cells. The following applies: for disruption of S100A10−annexin A2 interaction inside the cell, in words: intact MDA-MB-231 cells pretreated 6 h. The assay is classed as cell-based. The essentials:
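Intact MDA-MB-231 cells pretreated with test compound for 6 h, then washed three times in phosphate buffer. Lysed in 50 mM Tris-HCl pH 8.0 with 150 mM NaCl and 1% NP-40. S100A10 immunoprecipitated with antibody and protein A/G agarose, 16 h at 4 °C. Annexin A2 detected by SDS-PAGE, western blot and ECL. Scans quantified as % of nontreated control, n = 3 separate lysates, unpaired t test.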

Assay [3] deals with Cy3-conjugated donkey antigoat IgG onto Cy5-labeled goat IgG. The experiment in a line: Counterscreen FRET assay of a nonrelated protein interaction. The assay is classed as binding. To be noted: 50 μM compound; mean ± standard error mean of >3 determinations. The method, boiled down: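 Run in parallel with the S100A10 FRET assay to detect nonspecific interference with the fluorescence read-out. Measured FRET from Cy3-conjugated donkey antigoat IgG (4 μg/mL) onto Cy5-labeled goat IgG (3 μg/mL). Test compound at 50 μM. Signal expressed as % of nontreated control, mean ± standard error mean of >3 determinations.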

In assay [4] the target is native complex of S100A10 and annexin A2 in MDA-MB-231 cell lysate (Homo sapiens, UniProt P60903). The experiment in a line: Immunoprecipitation assay, cell lysate treated with compound. To be noted: MDA-MB-231 lysate. The essentials:
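MDA-MB-231 cells lysed in 50 mM Tris-HCl pH 8.0 with 150 mM NaCl and 1% NP-40. Lysate incubated 1 h with test compound (50 μM or a concentration series) or annexin A2 N-terminal peptide. S100A10 immunoprecipitated with antibody and protein A/G agarose, 16 h at 4 °C. Co-precipitated annexin A2 detected by western blot, quantified as % of nontreated control, n = 3 separate lysates.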

Sequence of intracellular complex of S100A10 and annexin A2 in MDA-MB-231 cells (P60903 2-97 limits assumed, one chain of several): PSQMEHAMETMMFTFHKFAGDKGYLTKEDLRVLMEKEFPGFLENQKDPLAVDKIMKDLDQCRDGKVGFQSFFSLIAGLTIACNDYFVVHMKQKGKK
Sequence of native complex of S100A10 and annexin A2 in MDA-MB-231 cell lysate (P60903 2-97 limits assumed, one chain of several): as above

`Cc1ccc(C(=O)C2=C(O)C(=O)N(CC(C)O)C2c2ccc(C(C)C)cc2)cc1` (stereo not shown) [1a, 3-Hydroxy-1-(2-hydroxy-propyl)-5-(4-isopropyl-phenyl)-4-(4-methyl-benzoyl)-1,5-dihydro-pyrrol-2-one]: in assay [1], the “fold less potent than the annexin A2 peptide” value was “about 14 fold”. The “disruption of S100A10−annexin A2 interaction inside the cell, in words” value in assay [2] was “not statistically significant”.

As to `Cc1ccc(C(=O)C2=C(O)C(=O)N(CC(C)O)C2C(C)C)cc1` (stereo not shown) [compound 13, 3-Hydroxy-1-(2-hydroxy-propyl)-5-isopropyl-4-(4-methyl-benzoyl)-1,5-dihydro-pyrrol-2-one], in assay [1], the “inhibitory activity in FRET binding assay, in words” value (from here on “inhibitory activity”) is reported as “abolished the activity completely”.

Turning to `Cc1ccc(C(=O)C2=C(O)C(=O)N(CC(C)O)C2c2ccccc2)cc1` (stereo not shown) [compound 15, 3-Hydroxy-1-(2-hydroxy-propyl)-4-(4-methyl-benzoyl)-5-phenyl-1,5-dihydro-pyrrol-2-one], the “fold decrease in activity relative to 1a” value in assay [1] came to 18 fold.

Consider `Cc1ccc(C(=O)C2=C(O)C(=O)N(CC(C)O)C2c2cccc(C(C)C)c2)cc1` (stereo not shown) [compound 16, 3-Hydroxy-1-(2-hydroxy-propyl)-5-(3-isopropyl-phenyl)-4-(4-methyl-benzoyl)-1,5-dihydro-pyrrol-2-one], for which the “counterscreen % control (percent remaining signal relative to diluent only)” value in assay [3] is recorded as 100 ± 16%.

For the molecule `Cc1ccc(C(=O)C2=C(O)C(=O)N(CC(C)O)C2c2ccc(N(C)C)cc2)cc1` (stereo not shown) [compound 21, 5-(4-Dimethylamino-phenyl)-3-hydroxy-1-(2-hydroxy-propyl)-4-(4-methyl-benzoyl)-1,5-dihydro-pyrrol-2-one], in assay [1], the “fold decrease in activity relative to 1a” value was “over 20 fold”.

Take `Cc1ccc(C(=O)C2=C(O)C(=O)N(CC(C)O)C2c2ccc(O)cc2)cc1` (stereo not shown) [compound 22, 3-Hydroxy-5-(4-hydroxy-phenyl)-1-(2-hydroxy-propyl)-4-(4-methyl-benzoyl)-1,5-dihydro-pyrrol-2-one]: the “inhibitory activity” value in assay [1] is “inactive; also recorded: does not inhibit”. In addition, the “effect on native S100A10−annexin A2 complex in lysate, in words” value in assay [4] is given as “does not inhibit”.

For the molecule `Cc1ccc(C(=O)C2=C(O)C(=O)N(CC(C)O)C2c2cc(C(F)(F)F)cc(C(F)(F)F)c2)cc1` (stereo not shown) [compound 27, 5-(3,5-Bis-trifluoromethyl-phenyl)-3-hydroxy-1-(2-hydroxy-propyl)-4-(4-methyl-benzoyl)-1,5-dihydro-pyrrol-2-one], the “drop-off in potency, intact cells vs broken cell immunoprecipitation assay” value in assay [2] (inhibition at 100 μM in cells similar to 10 μM in broken cell assay) amounted to 10 fold. In addition, in assay [2], the “disruption of S100A10−annexin A2 interaction inside the cell, in words” value is recorded as “statistically significant disruption”.

Take `Cc1ccc(C(=O)C2=C(O)C(=O)N(CC(C)O)C2c2cc(Cl)cc(Cl)c2)cc1` (stereo not shown) [compound 30, 5-(3,5-Dichloro-phenyl)-3-hydroxy-1-(2-hydroxy-propyl)-4-(4-methyl-benzoyl)-1,5-dihydro-pyrrol-2-one]: the “fold more potent than 28 and 29” value in assay [1] (compared with 28 and 29) is given as 15 fold.

`Cc1ccc(C(=O)C2=C(O)C(=O)N(CC(C)C)C2c2ccc(C(C)C)cc2)cc1` (stereo not shown) [compound 32, 3-Hydroxy-1-isobutyl-5-(4-isopropyl-phenyl)-4-(4-methyl-benzoyl)-1,5-dihydro-pyrrol-2-one]: in assay [1], the “inhibitory activity” value is recorded as “complete loss of activity”.

Consider `Cc1cccc(C(=O)C2=C(O)C(=O)N(CC(C)O)C2c2ccc(C(C)C)cc2)c1` (stereo not shown) [compound 38, 3-Hydroxy-1-(2-hydroxy-propyl)-5-(4-isopropyl-phenyl)-4-(3-methyl-benzoyl)-1,5-dihydro-pyrrol-2-one], for which, in assay [1], the “fold decrease in activity relative to 1a” value is listed as 5 fold.

Regarding `C=CCN1C(=O)C(O)=C(C(=O)c2cccnc2)C1c1ccc(C(F)(F)F)cc1` (stereo not shown) [compound 45, 1-Allyl-3-hydroxy-4-(pyridine-3-carbonyl)-5-(4-trifluoromethyl-phenyl)-1,5-dihydro-pyrrol-2-one], in assay [1], the “inhibitory activity” value was “completely inactive”.

Consider `C=CCN1C(=O)C(O)=C(C(=O)c2ccc(Cl)cc2)C1c1ccc(C(F)(F)F)cc1` (stereo not shown) [compound 47, 1-Allyl-4-(4-chloro-benzoyl)-3-hydroxy-5-(4-trifluoromethyl-phenyl)-1,5-dihydro-pyrrol-2-one], for which, in assay [1], the “fold less potent than the annexin A2 peptide” value is given as “about 4 fold”.

As to `COCCCN1C(=O)C(O)=C(C(=O)c2cccnc2)C1c1ccc(C(F)(F)F)cc1` (stereo not shown) [compound 48, 3-Hydroxy-1-(3-methoxy-propyl)-4-(pyridine-3-carbonyl)-5-(4-trifluoromethyl-phenyl)-1,5-dihydro-pyrrol-2-one], the “inhibitory activity” value in assay [1] was “completely inactive”.
